Measurements as given in PMC4002258 (Biochimica et biophysica acta, 2013).
Where “and” joins values, the source holds several entries; their conditions need not be identical. Equal entries are not always repeated. Marks after values point to notes of the source that are not given here.

Assays:
Assay type in all cases: biochemical
[1] = target: human recombinant core 1 β1,3-Gal-transferase (C1GalT) (Homo sapiens, UniProt Q9NS00); assay: C1GalT glycosyltransferase assay; details: for C1GalT activity (%): acceptor substrate 0.5 mM, 0.5 mM GalNAcα-Bn set to 100%
Chain of human recombinant core 1 β1,3-Gal-transferase (C1GalT) (Q9NS00 30-363 limits assumed): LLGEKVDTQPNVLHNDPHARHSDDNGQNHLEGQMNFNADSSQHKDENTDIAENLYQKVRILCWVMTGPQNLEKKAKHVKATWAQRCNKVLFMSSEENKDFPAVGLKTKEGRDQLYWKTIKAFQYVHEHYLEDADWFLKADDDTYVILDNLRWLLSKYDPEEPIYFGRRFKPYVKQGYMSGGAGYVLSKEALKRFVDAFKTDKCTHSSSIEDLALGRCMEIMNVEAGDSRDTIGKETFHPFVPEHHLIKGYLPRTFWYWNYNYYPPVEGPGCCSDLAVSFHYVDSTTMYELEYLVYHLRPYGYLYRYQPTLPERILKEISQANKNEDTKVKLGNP

[2] = target: T1, human recombinant core 3 β1,3-GlcNAc-transferase (C3GnT) (Homo sapiens, UniProt Q6ZMB0); assay: C3GnT glycosyltransferase assay; details: for C3GnT activity (%): acceptor substrate 0.5 mM, 0.5 mM GalNAcα-Bn set to 100%; for Vmax / Km: C3GnT; for Vmax: acceptor substrate; for Km: apparent KM for acceptor substrate
T1 sequence (Q6ZMB0 32-384 limits assumed): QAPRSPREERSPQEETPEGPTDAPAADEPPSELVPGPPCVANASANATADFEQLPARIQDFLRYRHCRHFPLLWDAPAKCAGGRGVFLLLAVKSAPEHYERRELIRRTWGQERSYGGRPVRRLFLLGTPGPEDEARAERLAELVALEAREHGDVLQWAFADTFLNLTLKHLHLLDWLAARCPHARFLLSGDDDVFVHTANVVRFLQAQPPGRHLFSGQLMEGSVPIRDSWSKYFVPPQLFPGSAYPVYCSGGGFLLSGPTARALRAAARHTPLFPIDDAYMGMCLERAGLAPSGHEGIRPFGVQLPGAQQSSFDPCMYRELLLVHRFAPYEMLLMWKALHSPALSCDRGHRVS

[3] = target: T2, human recombinant core 2 β1,6-GlcNAc-transferase (C2GnT1) (Homo sapiens, UniProt Q02742); assay: C2GnT1 glycosyltransferase assay; details: for C2GnT1 activity (%): acceptor substrate 0.5 mM, 0.5 mM Galβ1–3GalNAcα-pnp set to 100%
T2 sequence (Q02742 33-428 limits assumed): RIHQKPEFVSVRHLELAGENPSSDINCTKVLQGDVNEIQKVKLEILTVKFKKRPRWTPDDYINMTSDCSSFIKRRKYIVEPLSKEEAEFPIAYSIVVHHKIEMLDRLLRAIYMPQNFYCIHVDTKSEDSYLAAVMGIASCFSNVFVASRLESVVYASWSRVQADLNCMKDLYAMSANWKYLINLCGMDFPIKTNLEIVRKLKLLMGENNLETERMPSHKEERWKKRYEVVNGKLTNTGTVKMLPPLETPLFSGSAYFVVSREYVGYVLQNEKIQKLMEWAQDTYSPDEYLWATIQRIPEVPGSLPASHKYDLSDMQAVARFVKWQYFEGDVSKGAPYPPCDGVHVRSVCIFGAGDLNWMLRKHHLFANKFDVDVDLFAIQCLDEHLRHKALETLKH

[4] = target: T3, human recombinant core 2/4 β1,6-GlcNAc-transferase (C2GnT2) (Homo sapiens, UniProt O95395); details: for C2GnT2 activity (%): acceptor substrate 0.5 mM, 0.5 mM Galβ1–3GalNAcα-pnp set to 100%
T3 sequence (O95395 27-438): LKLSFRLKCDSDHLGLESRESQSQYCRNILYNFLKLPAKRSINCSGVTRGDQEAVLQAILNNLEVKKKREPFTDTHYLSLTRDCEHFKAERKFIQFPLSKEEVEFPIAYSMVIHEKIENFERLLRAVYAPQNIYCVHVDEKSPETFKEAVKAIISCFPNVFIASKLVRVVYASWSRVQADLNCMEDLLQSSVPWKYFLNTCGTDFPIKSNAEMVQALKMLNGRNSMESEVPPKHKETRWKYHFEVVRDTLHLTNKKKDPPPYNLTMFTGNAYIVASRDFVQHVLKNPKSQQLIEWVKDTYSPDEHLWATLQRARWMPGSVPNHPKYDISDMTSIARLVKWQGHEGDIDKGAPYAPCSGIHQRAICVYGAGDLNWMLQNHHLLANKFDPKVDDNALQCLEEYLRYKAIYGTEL

[5] = target: T1, human recombinant core 3 β1,3-GlcNAc-transferase (C3GnT); assay: Inhibition of C3GnT; details: inhibitor 0.5 mM, 0.5 mM GalNAcα-Bn acceptor
In short: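 His-tagged human C3GnT from Sf9 cells, Ni2+-NTA purified, 0.003 mg protein per assay. Inhibitor at acceptor concentration unless indicated. Incubated 1 h at 37 °C, then cold-water stop. AG1×8 anion exchange; eluate counted by scintillation.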

[6] = target: T2, human recombinant core 2 β1,6-GlcNAc-transferase (C2GnT1); assay: Inhibition of C2GnT1; details: inhibitor 0.5 mM, 0.5 mM Galβ1–3GalNAcα-pnp acceptor

| C1GalT activity (%) [1] | C3GnT activity (%) [2] | Compound | other results |
| --- | --- | --- | --- |
| 99% | 8% | TT-(GalNAcα)TVTPTPTG | – |
| <1% | <1% | [2H]C([2H])([2H])O[C@@H]1O[C@H](CO[C@@H]2O[C@H](CO)[C@@H](O)[C@H](O)[C@H]2NC(C)=O)[C@H](O)[C@H](O)[C@H]1O [GlcNAcβ1–6-Galβ-OCD3] | – |
| 60% | 62% | CCC(=O)N[C@H]1[C@@H](OCc2ccccc2)O[C@H](CO)[C@H](O)[C@@H]1O [2-N-Propionyl-GalNα-Bn] | – |
| <1% | <1% | CC(=O)NC1C(OP(=O)(O)OP(=O)(O)OCCCCCCCCCCCOc2ccccc2)OC(CO)C(O)C1O (stereo not shown) [GalNAcα-O-PO3-PO3-(CH2)11-O-Ph] | – |
| <1% | <1% | CC(=O)N[C@H]1[C@H](OC[C@H]2O[C@H](Oc3ccc4ccccc4c3)[C@H](O)[C@@H](O)[C@H]2O)O[C@H](CO)[C@@H](O[C@@H]2O[C@H](CO)[C@H](O)[C@H](O)[C@H]2O)[C@@H]1O [Galβ1–4GlcNAcβ1–6Galα-(2-naphthyl)] | – |
| – | 15% | A-(GalNAcα)T | – |
| 38% | <1% | CC(=O)N[C@H]1[C@H](OC[C@H]2O[C@H](Oc3ccccc3[N+](=O)[O-])[C@H](NC(C)=O)[C@@H](O)[C@H]2O)O[C@H](CO)[C@@H](O[C@@H]2O[C@H](CO)[C@H](O)[C@H](O)[C@H]2O)[C@@H]1O [Galβ1–4GlcNAcβ1–6GalNAcα-onp] | – |
| 181% | 37% | CC(=O)N[C@H]1[C@@H](Oc2ccccc2)O[C@H](CO)[C@H](O)[C@@H]1O [GalNAcα-phenyl] | – |
| 102% | 153% | C=C(C)C1CC=C(CO[C@H]2O[C@H](CO)[C@H](O)[C@H](O)[C@H]2NC(C)=O)CC1 (stereo partly shown) [GalNAcα-perillyl] | Vmax [2]: 0.4 µmol/h/mg and 0.40 µmol/h/mg; Km [2]: 300 µM |
| <1% | <1% | CCO[C@H]1[C@@H](O)[C@@H](CO)O[C@H](OCc2ccccc2)[C@@H]1NC(C)=O [3-O-Ethyl-GalNAcα-Bn] | – |
| 68% | <1% | CC(=O)N[C@H]1[C@@H](OCc2ccccc2)O[C@H](C)[C@H](O)[C@@H]1O [6-Deoxy-GalNAcα-Bn] | – |
| <1% | <1% | CCCO[C@H]1[C@@H](O)[C@@H](CO)O[C@H](OCc2ccccc2)[C@@H]1NC(C)=O [3-O-Propyl-GalNAcα-Bn] | – |
| 564% | 22% | Ac-GHA-(GalNAcα)TSLPVTG-NH2 | – |
| 30% | <1% | CC(=O)N[C@H]1[C@@H](OCc2ccccc2)O[C@H](CO[C@@H]2O[C@H](CO)[C@H](O)[C@H](O)[C@H]2O)[C@H](O)[C@@H]1O [Galβ1–6GalNAcα-Bn] | – |
| 6% | <1% | CC(=O)N[C@H]1C(O)O[C@H](CO)[C@H](O)[C@@H]1O (stereo partly shown) [GalNAc, reference compound] | – |
| <1% | <1% | CCCC(=O)N[C@H]1[C@@H](OCc2ccccc2)O[C@H](CO)[C@H](O)[C@@H]1O [2-N-Butyryl-GalNα-Bn, benzyl 2-butanamido-2-deoxy-α-D-galactoside] | C2GnT1 activity (%) [3]: <1%; C2GnT2 activity (%) [4]: <1%; C3GnT Inhibition (%) [5]: did not inhibit; C2GnT1 Inhibition (%) [6]: did not inhibit |

| C1GalT activity (%) [1] | C3GnT activity (%) [2] | Compound | other results |
| --- | --- | --- | --- |
| <1% | <1% | OC[C@H]1O[C@H](OCc2ccccc2)C[C@@H](O)[C@H]1O [2-Deoxy-Galα-Bn] | – |
| – | – | [Cl][Mn][Cl] [Mn^2+, MnCl2] | C1GalT activity with cofactor/additive ([1]; 12.5 mM metal ion or EDTA, Mn2+ taken as 100%): 100%; EC50 ([1]; read-out: MnCl2 concentration for half-maximal C1GalT activity): 250 µM; reduction of C2GnT1 activity ([3]; 12.5 mM in the assay): 61%; reduction of C2GnT2 activity ([4]; 12.5 mM in the assay, core 1 or core 3 substrates): 83–85% |
| 259% | 5% | TTTVTP-(GalNAcα)TPTG | – |
| <1% | <1% | CC(=O)N[C@@H]1C[C@@H](O)[C@@H](CO)O[C@@H]1OCc1ccccc1 [3-Deoxy-GalNAcα-Bn] | C2GnT1 activity (%) [3]: <1%; C2GnT2 activity (%) [4]: <1% |
| <1% | <1% | CC(=O)N[C@H]1[C@@H](OCc2ccccc2)O[C@H](C)[C@H](O)[C@@H]1O[C@@H]1O[C@H](CO)[C@H](O)[C@H](O)[C@H]1O [Galβ1–3(6-deoxy)GalNAcα-Bn] | C2GnT1 activity (%) [3]: <1%; C2GnT2 activity (%) [4]: <1% |
| 74% | <1% | CC(=O)N[C@H]1[C@@H](OCc2ccccc2)O[C@H](CO[C@@H]2O[C@H](CO)[C@@H](O)[C@H](O)[C@H]2NC(C)=O)[C@H](O)[C@@H]1O [GlcNAcβ1–6-GalNAcα-Bn] | C2GnT1 activity (%) [3]: <1%; C2GnT2 activity (%) [4]: <1% |
| 100 ^a % | 100 ^b % | CC(=O)N[C@H]1[C@@H](OCc2ccccc2)O[C@H](CO)[C@H](O)[C@@H]1O [GalNAcα-Bn, reference compound] | Vmax ([1]; C1GalT, acceptor substrate): 0.14 µmol/h/mg; Km ([1]; C1GalT, apparent KM for acceptor substrate): 800 µM; Vmax [2]: 0.95 µmol/h/mg; Km [2]: 3000 µM; C2GnT1 activity (%) [3]: <1%; C2GnT2 activity (%) [4]: <1% |
| <1% | <1% | CC(=O)N[C@H]1[C@@H](OCc2ccccc2)O[C@H](CO)C[C@@H]1O [4-Deoxy-GalNAcα-Bn] | – |
| 63% | <1% | CC(=O)N[C@H]1[C@@H](OCc2ccccc2)O[C@H](CO[C@@H]2O[C@H](CO)[C@@H](O[C@@H]3O[C@H](CO)[C@H](O)[C@H](O)[C@H]3O)[C@H](O)[C@H]2O)[C@H](O)[C@@H]1O [Galβ1–4Glcβ1–6GalNAcα-Bn] | – |
| 191% | <1% | CC(=O)N[C@H]1[C@@H](OCc2ccccc2)O[C@H](COCCCC2CO2)[C@H](O)[C@@H]1O (stereo partly shown) [6-O-(4,5-Anhydro)pentyl-GalNAcα-Bn] | – |
| 204% | 88% | CC(=O)N[C@H]1[C@@H](Oc2ccc([N+](=O)[O-])cc2)O[C@H](CO)[C@H](O)[C@@H]1O [GalNAcα-pnp] | – |
| <1% | – | TE-(GlcNAcβ1–6GalNAcα)TTSHSTPG | C2GnT1 activity (%) [3]: <1%; C2GnT2 activity (%) [4]: <1% |
| 71% | 36% | Ac-V-(GalNAcα)TP-NH2 | – |
| 270% | 10% | TTTV-(GalNAcα)TPTPTG | – |
| <1% | <1% | CC(=O)N[C@H]1[C@H](OCc2ccccc2)O[C@H](CO)[C@@H](O[C@@H]2O[C@H](CO)[C@H](O)[C@H](O)[C@H]2NC(C)=O)[C@@H]1O [GalNAcβ1–4GlcNAcβ-Bn] | – |
| 88% | <1% | CC(=O)N[C@H]1[C@@H](OCc2ccccc2)O[C@H](CO[C@@H]2O[C@H](CO)[C@@H](F)[C@H](O)[C@H]2NC(C)=O)[C@H](O)[C@@H]1O [4-F-4-Deoxy-GlcNAcβ1–6-GalNAcα-Bn] | – |

| Compound | C1GalT activity (%) [1] | C3GnT activity (%) [2] | other results |
| --- | --- | --- | --- |
| AHGVT-(GalNAcα)SAPDTRPAPGSTAPPA | 39% | 15% | C2GnT1 activity (%) [3]: <1%; C2GnT2 activity (%) [4]: <1% |
